Test results reported in ChEMBL document CHEMBL2375229, “Synthesis and biological activities of some novel aminomethyl derivatives of 4-substituted-5-(2-thienyl)-2,4-dihydro-3H-1,2,4-triazole-3-thiones” (2013).
Converted amounts (≈) assume the structure as drawn.

test system: Radical scavenging activity; test: Antioxidant activity of the compound assessed as DPPH free radical scavenging activity at 187.5 uM after 60 mins by spectrophotometric analysis relative to control; type: functional
Procedure, shortened: (§1)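 DPPH• and sample stocks made in DMSO. DPPH• mixed with sample at several concentrations and brought to 4.0 mL in DMSO. Incubated 60 min at 25 °C in the dark, then absorbance read at 517 nm with solvent correction. Scavenging % = (A0−As)/A0×100 against a DPPH-only control. Ascorbic acid standard. Mean ± SD, n = 3.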

SMILES	inhibition [%]
S=c1n(CN2CCOCC2)nc(-c2cccs2)n1-c1ccccc1	79.2
C=CCn1c(-c2cccs2)n[nH]c1=S	47.4
C=CCn1c(-c2cccs2)nn(CN2CCC(C)CC2)c1=S	68.1
CCn1c(-c2cccs2)nn(CN2CCN(Cc3ccccc3)CC2)c1=S	74.5

test system: Klebsiella pneumoniae; test: Antibacterial activity against Klebsiella pneumoniae assessed as growth inhibition after 3 to 4 days by serial plate dilution method; type: functional
Procedure, shortened: (§2)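 Serial dilution in Mueller-Hinton broth adjusted to pH 5.0 with phosphate buffer. Standardized bacterial suspension inoculated, 16-18 h at 37 °C. Agar-well plates also used: compounds in DMSO added to punched wells, DMSO solvent control, triplicate plates held at 37 °C for 3–4 days. MIC taken as lowest concentration with no visible growth. Range tested 1.56–25 µg/mL. Ciprofloxacin standard.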

MIC [µg/mL]	SMILES
6.25 (≈ 17.4 µM)	S=c1n(CN2CCOCC2)nc(-c2cccs2)n1-c1ccccc1
25 (≈ 112 µM)	C=CCn1c(-c2cccs2)n[nH]c1=S
3.12 (≈ 9.33 µM)	C=CCn1c(-c2cccs2)nn(CN2CCC(C)CC2)c1=S
6.25 (≈ 15.6 µM)	CCn1c(-c2cccs2)nn(CN2CCN(Cc3ccccc3)CC2)c1=S

test system: Radical scavenging activity; test: Antioxidant activity of the compound assessed as DPPH free radical scavenging activity at 250 uM after 60 mins by spectrophotometric analysis relative to control; type: functional; procedure, shortened: as §1

SMILES	inhibition [%]
S=c1n(CN2CCOCC2)nc(-c2cccs2)n1-c1ccccc1	87.2
C=CCn1c(-c2cccs2)n[nH]c1=S	55.5
C=CCn1c(-c2cccs2)nn(CN2CCC(C)CC2)c1=S	69.7
CCn1c(-c2cccs2)nn(CN2CCN(Cc3ccccc3)CC2)c1=S	83.1

test system: Trichophyton mentagrophytes; test: Antifungal activity against Trichophyton mentagrophytes assessed as growth inhibition after 3 to 4 days by serial plate dilution method; type: functional
Procedure, shortened: (§3)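 Agar of peptone, D-glucose and agar at pH 5.7, lawned with saline spore suspension and dried 1 h at 37 °C. Compounds in DMSO added to punched wells, DMSO solvent control. Triplicate plates held at 37 °C for 3–4 days. […] Ciclopiroxolamine standard.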

MIC [µg/mL]	SMILES
1.56 (≈ 4.35 µM)	S=c1n(CN2CCOCC2)nc(-c2cccs2)n1-c1ccccc1
12 (≈ 53.7 µM)	C=CCn1c(-c2cccs2)n[nH]c1=S
6.25 (≈ 18.7 µM)	C=CCn1c(-c2cccs2)nn(CN2CCC(C)CC2)c1=S
3.12 (≈ 7.81 µM)	CCn1c(-c2cccs2)nn(CN2CCN(Cc3ccccc3)CC2)c1=S

test system: Staphylococcus aureus; test: Antibacterial activity against Staphylococcus aureus ATCC 25923 assessed as growth inhibition after 3 to 4 days by serial plate dilution method; type: functional; procedure, shortened: as §2

MIC [µg/mL]	SMILES
12 (≈ 33.5 µM)	S=c1n(CN2CCOCC2)nc(-c2cccs2)n1-c1ccccc1
25 (≈ 112 µM)	C=CCn1c(-c2cccs2)n[nH]c1=S
1.56 (≈ 4.66 µM)	C=CCn1c(-c2cccs2)nn(CN2CCC(C)CC2)c1=S
6.25 (≈ 15.6 µM)	CCn1c(-c2cccs2)nn(CN2CCN(Cc3ccccc3)CC2)c1=S

test system: Radical scavenging activity; test: Antioxidant activity of the compound assessed as DPPH free radical scavenging activity at 312.5 uM after 60 mins by spectrophotometric analysis relative to control; type: functional; procedure, shortened: as §1

SMILES	inhibition [%]
C=CCn1c(-c2cccs2)n[nH]c1=S	68.8
C=CCn1c(-c2cccs2)nn(CN2CCC(C)CC2)c1=S	72.4
CCn1c(-c2cccs2)nn(CN2CCN(Cc3ccccc3)CC2)c1=S	90.9

test system: Escherichia coli; test: Antibacterial activity against Escherichia coli ATCC 25922 assessed as growth inhibition after 3 to 4 days by serial plate dilution method; type: functional; procedure, shortened: as §2

MIC [µg/mL]	SMILES
6.25 (≈ 17.4 µM)	S=c1n(CN2CCOCC2)nc(-c2cccs2)n1-c1ccccc1
12 (≈ 53.7 µM)	C=CCn1c(-c2cccs2)n[nH]c1=S
3.12 (≈ 9.33 µM)	C=CCn1c(-c2cccs2)nn(CN2CCC(C)CC2)c1=S
12 (≈ 30 µM)	CCn1c(-c2cccs2)nn(CN2CCN(Cc3ccccc3)CC2)c1=S

test system: Aspergillus flavus; test: Antifungal activity against Aspergillus flavus NCIM 524 assessed as growth inhibition after 3 to 4 days by serial plate dilution method; type: functional; procedure, shortened: as §3

MIC [µg/mL]	SMILES
1.56 (≈ 4.35 µM)	S=c1n(CN2CCOCC2)nc(-c2cccs2)n1-c1ccccc1
12 (≈ 53.7 µM)	C=CCn1c(-c2cccs2)n[nH]c1=S
6.25 (≈ 18.7 µM)	C=CCn1c(-c2cccs2)nn(CN2CCC(C)CC2)c1=S
3.12 (≈ 7.81 µM)	CCn1c(-c2cccs2)nn(CN2CCN(Cc3ccccc3)CC2)c1=S

test system: Aspergillus fumigatus; test: Antifungal activity against Aspergillus fumigatus NCIM 902 assessed as growth inhibition after 3 to 4 days by serial plate dilution method; type: functional; procedure, shortened: as §3

MIC [µg/mL]	SMILES
3.12 (≈ 8.7 µM)	S=c1n(CN2CCOCC2)nc(-c2cccs2)n1-c1ccccc1
25 (≈ 112 µM)	C=CCn1c(-c2cccs2)n[nH]c1=S
12 (≈ 35.9 µM)	C=CCn1c(-c2cccs2)nn(CN2CCC(C)CC2)c1=S
6.25 (≈ 15.6 µM)	CCn1c(-c2cccs2)nn(CN2CCN(Cc3ccccc3)CC2)c1=S

test system: Pseudomonas aeruginosa; test: Antibacterial activity against Pseudomonas aeruginosa ATCC 27853 assessed as growth inhibition after 3 to 4 days by serial plate dilution method; type: functional; procedure, shortened: as §2

MIC [µg/mL]	SMILES
6.25 (≈ 17.4 µM)	S=c1n(CN2CCOCC2)nc(-c2cccs2)n1-c1ccccc1
12 (≈ 53.7 µM)	C=CCn1c(-c2cccs2)n[nH]c1=S
3.12 (≈ 9.33 µM)	C=CCn1c(-c2cccs2)nn(CN2CCC(C)CC2)c1=S
12 (≈ 30 µM)	CCn1c(-c2cccs2)nn(CN2CCN(Cc3ccccc3)CC2)c1=S

test system: Talaromyces marneffei; test: Antifungal activity against Penicillium marneffei assessed as growth inhibition after 3 to 4 days by serial plate dilution method; type: functional; procedure, shortened: as §3

MIC [µg/mL]	SMILES
3.12 (≈ 8.7 µM)	S=c1n(CN2CCOCC2)nc(-c2cccs2)n1-c1ccccc1
25 (≈ 112 µM)	C=CCn1c(-c2cccs2)n[nH]c1=S
12 (≈ 35.9 µM)	C=CCn1c(-c2cccs2)nn(CN2CCC(C)CC2)c1=S
6.25 (≈ 15.6 µM)	CCn1c(-c2cccs2)nn(CN2CCN(Cc3ccccc3)CC2)c1=S

test system: Radical scavenging activity; test: Antioxidant activity of the compound assessed as DPPH free radical scavenging activity at 125 uM after 60 mins by spectrophotometric analysis relative to control; type: functional; procedure, shortened: as §1

SMILES	inhibition [%]
S=c1n(CN2CCOCC2)nc(-c2cccs2)n1-c1ccccc1	68.4
C=CCn1c(-c2cccs2)n[nH]c1=S	45.2
C=CCn1c(-c2cccs2)nn(CN2CCC(C)CC2)c1=S	53.5
CCn1c(-c2cccs2)nn(CN2CCN(Cc3ccccc3)CC2)c1=S	63.2

test system: Radical scavenging activity; test: Antioxidant activity of the compound assessed as DPPH free radical scavenging activity at 62.5 uM after 60 mins by spectrophotometric analysis relative to control; type: functional; procedure, shortened: as §1

SMILES	inhibition [%]
S=c1n(CN2CCOCC2)nc(-c2cccs2)n1-c1ccccc1	59.1
C=CCn1c(-c2cccs2)n[nH]c1=S	40.7
C=CCn1c(-c2cccs2)nn(CN2CCC(C)CC2)c1=S	50.1
CCn1c(-c2cccs2)nn(CN2CCN(Cc3ccccc3)CC2)c1=S	53.5
